# PP5 primary: inhibitors of human protein phosphatase 5 (PP5) | P53041 | purified PP5c, OMFP substrate fluorescence | inhibition, % at 6.7 µM | 0.18% of 320,000 active | AID 1987;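 active = inhibition above the campaign's mean inhibition across all tested compounds plus 3 SD, cut at about 9.5% in these data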;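 also: 0% = DMSO only and 100% = 100 µM cantharidin control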
# Scp1 inh: blocks human Scp-1 phosphatase activity. Recombinant Scp1, phosphopeptide, malachite green phosphate absorbance. inhibition, % at 20 µM. 0.88% of 340,000 active. AID 493091;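 active = inhibition above about 50% at 20 µM, limit read from the data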;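 also: plate controls were DMSO wells with enzyme for no effect and wells lacking enzyme for full effect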
# Target sequence (Q9GZU7 76-261 limits assumed): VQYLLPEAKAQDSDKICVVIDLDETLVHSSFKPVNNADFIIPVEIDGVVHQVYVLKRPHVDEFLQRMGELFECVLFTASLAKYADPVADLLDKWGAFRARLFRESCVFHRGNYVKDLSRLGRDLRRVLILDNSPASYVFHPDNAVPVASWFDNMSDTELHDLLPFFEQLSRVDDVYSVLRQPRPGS
#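 Material: truncated SCP-1 phosphatase (76-261aa) / Buffer or medium: 50 mM Tris acetate pH 5.5, 0.005% Tween-20, 10 mM MgCl2 / Compound dosing: one concentration, 20 µM, with 1.0% DMSO / Incubation: 45 min room-temperature reaction, 5 min colour, 30 min stabiliser / Detection: colorimetric free-phosphate detection, absorbance 630 nm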
# LMPTP inh: blocks human LMPTP phosphatase; P24666; recombinant LMPTP-A, OMFP fluorogenic substrate, fluorescence intensity; inhibition, % at 20 µM; 0.22% of 360,000 active; AID 651560;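 active = compounds that cut the enzyme signal by at least half of the control window in the single-dose screen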;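 also: plate controls were DMSO wells with enzyme plus substrate for no effect and substrate without enzyme for full effect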
# Target sequence (P24666 whole entry, looked up): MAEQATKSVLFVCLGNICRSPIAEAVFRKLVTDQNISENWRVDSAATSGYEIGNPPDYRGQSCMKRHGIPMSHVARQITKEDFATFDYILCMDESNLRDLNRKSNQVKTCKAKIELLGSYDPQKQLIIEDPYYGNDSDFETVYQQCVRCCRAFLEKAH
#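 Assay system: LMPTP-A phosphatase enzyme | Input: 0.625 nM enzyme | Also added: Fluorogenic phosphatase substrate OMFP at 400 µM final | Compound dosing: One test concentration per compound, 20 µM, with 3% DMSO overall | Schedule: 50 min enzyme reaction at room temperature, protected from light | Signal: Fluorescence intensity | Benchmarks: no-enzyme and uninhibited controls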
# STEP inh: inhibitors of human striatal-enriched phosphatase STEP | AID 588621 | P54829 | recombinant STEP, OMFP fluorogenic substrate, fluorescence | 0.25% of 360,000 active | inhibition, % at 20 µM;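 active = inhibition at 20 µM, scaled per plate between control wells, above about 37%, limit read from the data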;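 also: 0% = DMSO with enzyme and substrate and 100% = substrate only without enzyme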
#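 Assay system: isolated STEP enzyme / Timing: 20 min at room temperature, dark / Doses: 20 µM, 1% DMSO / Technique: fluorescence intensity, excitation 480 nm, emission 540 nm / Reagent: fluorogenic phosphatase substrate OMFP at 25 µM final / Measure: percent inhibition scaled to no-enzyme and uninhibited-enzyme controls, plate-pattern corrected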
# PP1 inh: counter-screen for PP5 inhibitors: inhibitors of human PP1-alpha | purified PP1alpha, OMFP fluorescence | inhibition, % at 6.7 µM | 0.9% of 320,000 active | AID 2235;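 active = inhibition above the mean inhibition of all tested compounds plus 3 SD, computed separately for each screening campaign, cut at about 15% in these data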
# PP5 inh confirm: confirmation of human PP5 phosphatase inhibitors. inhibition, % at 6.7 µM. shares compounds with PP5 primary. Purified PP5, fluorogenic phosphatase substrate, fluorescence. 22% of 460 active; in the data active = inhibition above about 9.5%
# PP1 counter 3x: PP1 phosphatase inhibition, counter-screen for PP5 inhibitors; shares compounds with PP5 primary; PP1 enzyme, fluorescent phosphatase substrate; inhibition, % at 6.7 µM; 4% of 460 active; in the data active = inhibition above about 16%
# * hit, by the source's call; · = not tested or not shown. A selection: hits, their analogues and other compounds. The true share with any hit is near 1.9%.
SMILES,PP5 primary,Scp1 inh,LMPTP inh,STEP inh,PP1 inh,PP5 inh confirm,PP1 counter 3x
CC(C)(C)NC(=O)CSc1nc2cccnc2n1C1CCCCC1,14*,-2,0,-1,-1,0,1
CCOC(=O)Cn1c(-c2ccccc2)nc2ccccc2c1=O,11*,-1,0,-1,-4,-2,-2
O=C(CNC(=O)c1ccccc1)N/N=C/C=C/c1ccccc1,1,13,-1,0,1,·,·
C=CCN(C(=O)CCC(=O)Nc1cc(C)on1)C(C(=O)NC1CCCC1)c1ccc(C)cc1 (stereo not drawn),-2,1,-1,2,2,·,·
CCN(CC)S(=O)(=O)c1ccc(OCC(=O)NC2CCS(=O)(=O)C2)c([N+](=O)[O-])c1 (stereo not drawn),-4,-1,0,-1,-3,·,·
O=C(Nc1cccc2ncccc12)c1ccc(-c2ccc(Br)cc2)o1,13*,1,9,2,-1,-2,-2
COc1ccc(C(=O)ON=C2CCN(c3ccc([N+](=O)[O-])cc3)CC2)cc1,4,-17,4,-1,-2,·,·
CCOc1cc(NC(=S)NCCCN2CCOCC2)c(OCC)cc1NC(=O)c1ccccc1,0,-7,-1,-1,-4,·,·
CCOP(=O)(OCC)c1nc(-c2ccc(OC)cc2)oc1N1CCOCC1,1,-5,-1,0,-7,·,·
Cn1cc(/C=C(\C#N)C(=O)Nc2ncc(Cc3ccc(Cl)cc3)s2)c2ccccc21,0,3,-1,-2,0,·,·
CCCCOC(=O)Cn1c(-c2ccccc2)nc2ccccc2c1=O,1,-8,3,0,0,·,·
COc1ccc(-c2cc(-c3c(O)c(OC)c4occc4c3OC)[nH]n2)cc1OC,6,-5,2,0,3,·,·
O=C(Nc1cccc2ncccc12)c1ccc([N+](=O)[O-])o1,2,-8,-6,0,2,·,·
COc1ccc(-c2cc(-c3c(O)c(OC)c4occc4c3OC)[nH]n2)cc1,11*,-5,3,1,-3,1,2
O=C(C1CCC(CNS(=O)(=O)c2ccccc2)CC1)N1CCCCC1 (stereo not drawn),9.9*,0,-1,1,2,-4,-5
CCOc1cc2c(cc1OCC)C(c1ccc(OC)c(OC)c1)N(c1ccc(C(=O)O)cc1)C(=O)C2 (stereo not drawn),0,-4,1,-5,3,·,·
CC1(C)Cc2cccc(OCC(=O)Nc3cccnc3)c2O1,0,-3,-1,-1,-5,·,·
CCOc1ccc(C2c3cc(OC)c(OC)cc3CC(=O)N2c2ccc(OC)cc2)cc1 (stereo not drawn),9.7*,-6,-1,-1,2,1,0
CSc1ncc(C(=O)O)c(C)n1,-1,-6,-2,-5,0,·,·
Clc1cccc(OCCCCCN2CCOCC2)c1,10*,-6,0,0,-1,-5,-5
CC1(C)Cc2cccc(OCC(=O)Nc3cccnc3Cl)c2O1,16*,-3,1,-2,1,-3,3
CCOc1ccc(C(=O)/C=C/c2cn(CN3CCN(C)CC3)c3ccccc23)cc1,11*,-11,2,-4,7,0,-1
Cc1ccnc(NC(=O)COC(=O)c2ccc(F)cc2F)n1,15*,32,1,2,-5,-5,-5
O=C(ON=C1CCN(c2ccc([N+](=O)[O-])cc2)CC1)c1ccccc1,9.7*,-7,1,7,2,-3,-1
CCOC(=O)c1c(NC(=O)COC(=O)CCOc2ccc(C)cc2)sc(C(=O)N(C)C)c1C,1,-6,2,1,-5,·,·
O=C(CN1CCSCC1)N/N=C/c1ccc(F)c(F)c1,4,-1,-2,-1,0,·,·
O=C(COC(=O)c1ccc(F)cc1F)Nc1cccnc1Cl,-1,-6,0,3,0,·,·
Cn1ccnc1C(=O)c1ccc(Cl)c(S(=O)(=O)N2CCOCC2)c1,10.0*,11,-2,-1,-2,-3,-3

# Bioassay records: PubChem, several laboratories
